Source: ChEMBL document CHEMBL3808290, “Discovery of Potent, Orally Bioavailable Inhibitors of Human Cytomegalovirus” (ACS Med Chem Lett, 2016)
In brackets after ≈: the same amount, converted by molar mass.

What was measured:
[1] = tested on: Human betaherpesvirus 5; assay: Antiviral activity against HCMV AD169 infected in human MRC5 cells by CPE assay; format: functional, organism-based; conditions: Human betaherpesvirus 5, AD169, MRC5
Method in brief: (§1)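 MRC-5 fibroblasts were infected with HCMV and inhibition was read as protection from virus-induced cytopathic effect. EC50 is the half-maximal effect concentration, averaged over at least duplicate experiments, each run in triplicate.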

[2] = Cytotoxicity against human MRC5 cells; format: cell-based
[3] = Half life of compound in human liver microsomes; format: ADME
[4] = biological target: Cytochrome P450 3A4 (Homo sapiens, UniProt P08684); assay: Inhibition of CYP3A4 (unknown origin); format: ADME
Sequence of Cytochrome P450 3A4 (P08684 whole entry): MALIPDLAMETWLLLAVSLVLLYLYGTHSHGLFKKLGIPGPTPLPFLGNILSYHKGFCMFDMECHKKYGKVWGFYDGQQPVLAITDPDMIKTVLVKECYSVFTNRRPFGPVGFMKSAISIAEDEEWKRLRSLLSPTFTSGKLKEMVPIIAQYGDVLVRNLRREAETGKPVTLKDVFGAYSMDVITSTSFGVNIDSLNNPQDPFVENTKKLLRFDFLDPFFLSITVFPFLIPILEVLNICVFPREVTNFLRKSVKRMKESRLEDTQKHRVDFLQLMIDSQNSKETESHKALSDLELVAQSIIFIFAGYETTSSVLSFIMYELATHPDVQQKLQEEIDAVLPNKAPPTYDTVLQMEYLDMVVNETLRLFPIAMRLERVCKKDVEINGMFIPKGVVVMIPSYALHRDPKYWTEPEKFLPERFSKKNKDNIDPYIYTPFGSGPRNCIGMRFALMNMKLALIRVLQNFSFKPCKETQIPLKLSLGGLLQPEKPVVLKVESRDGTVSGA

[5] = Solubility of the compound at pH 6.8; format: physicochemical; conditions: buffer
[6] = tested on: Human betaherpesvirus 5; assay: Antiviral activity against HCMV AD169 assessed as inhibition of viral infection in human MRC5 cells by RT-qPCR method; format: functional, organism-based; conditions: Human betaherpesvirus 5, AD169, MRC5
Method in brief: (§2)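 Infected cells were treated with compound added at the same time as virus, so only a single cycle of viral replication is scored. Viral replication was read by RT-qPCR and EC50 was taken as the half-maximal effect concentration. Each value is at least the mean of duplicate experiments, each run in triplicate.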

[7] = biological target: Cytochrome P450 2C9 (Homo sapiens, UniProt P11712); assay: Inhibition of CYP2C9 (unknown origin); format: ADME
Sequence of Cytochrome P450 2C9 (P11712 whole entry): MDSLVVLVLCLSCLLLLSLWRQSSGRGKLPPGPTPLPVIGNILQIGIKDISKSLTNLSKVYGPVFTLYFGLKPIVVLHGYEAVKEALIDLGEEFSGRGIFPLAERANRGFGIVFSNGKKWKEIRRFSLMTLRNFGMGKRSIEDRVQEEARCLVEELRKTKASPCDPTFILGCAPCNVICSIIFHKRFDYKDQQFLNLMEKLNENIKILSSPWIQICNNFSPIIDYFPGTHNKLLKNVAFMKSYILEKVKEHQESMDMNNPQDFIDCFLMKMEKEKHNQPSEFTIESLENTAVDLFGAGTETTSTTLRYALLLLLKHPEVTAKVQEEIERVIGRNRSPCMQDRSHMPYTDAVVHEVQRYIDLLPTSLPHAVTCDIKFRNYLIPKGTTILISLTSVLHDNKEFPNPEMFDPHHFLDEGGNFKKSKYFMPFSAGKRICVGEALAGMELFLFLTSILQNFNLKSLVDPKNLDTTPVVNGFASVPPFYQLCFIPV

[8] = tested on: Liver microsome; assay: Metabolic stability in human liver microsomes assessed as compound hydrolysis in absence of NADPH
[9] = tested on: Salmonella typhimurium; assay: Genotoxicity in Salmonella typhimurium by Ames test; format: toxicity, organism-based; conditions: salmonella enterica subsp. enterica serovar typhimurium
[10] = tested on: Human betaherpesvirus 5; assay: Antiviral activity against HCMV VR1814 assessed as inhibition of viral infection in human ARPE19 cells by RT-qPCR method; format: functional, organism-based; conditions: Human betaherpesvirus 5, VR1814, ARPE-19; method in brief: as §2
[11] = biological target: T1, Cytochrome P450 2C8 (Homo sapiens, UniProt P10632); assay: Inhibition of CYP2C8 (unknown origin); format: ADME
T1 sequence (P10632 whole entry): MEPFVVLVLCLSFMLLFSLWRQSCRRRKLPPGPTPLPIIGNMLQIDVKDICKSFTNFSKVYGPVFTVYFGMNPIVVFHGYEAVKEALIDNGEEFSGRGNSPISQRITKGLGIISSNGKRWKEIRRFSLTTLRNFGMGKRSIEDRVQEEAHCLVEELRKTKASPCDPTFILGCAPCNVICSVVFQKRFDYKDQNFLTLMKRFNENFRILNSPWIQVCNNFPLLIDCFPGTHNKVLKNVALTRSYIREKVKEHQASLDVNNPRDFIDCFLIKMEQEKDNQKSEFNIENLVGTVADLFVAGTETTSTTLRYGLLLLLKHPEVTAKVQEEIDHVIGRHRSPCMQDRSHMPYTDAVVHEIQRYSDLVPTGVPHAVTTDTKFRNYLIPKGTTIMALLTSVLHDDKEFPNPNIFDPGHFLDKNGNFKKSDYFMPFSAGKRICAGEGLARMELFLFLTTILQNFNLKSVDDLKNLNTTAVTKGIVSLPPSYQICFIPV

[12] = Oral bioavailability in rat; format: ADME, organism-based; conditions: in vivo
[13] = tested on: Human betaherpesvirus 5; assay: Antiviral activity against HCMV TR assessed as inhibition of viral infection in human MRC5 cells by RT-qPCR method; format: functional, organism-based; conditions: Human betaherpesvirus 5, TR; method in brief: as §2
[14] = tested on: Human betaherpesvirus 5; assay: Antiviral activity against HCMV VR1814 assessed as inhibition of viral infection in human MRC5 cells by RT-qPCR method; format: functional, organism-based; conditions: Human betaherpesvirus 5, VR1814, MRC5; method in brief: as §2
[15] = tested on: Human betaherpesvirus 5; assay: Antiviral activity against HCMV VR1814 infected in human ARPE19 cells after 72 hrs by cell-to-cell spread assay; format: functional, organism-based; conditions: Human betaherpesvirus 5, VR1814, ARPE-19, 72 h
Method in brief: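 ARPE-19 cells were infected and replication ran for 24 h. Medium and free virus were then removed, and Cytogam neutralizing antibody plus fresh medium were added. After 48 h, allowing one full replication cycle, compounds were added. After a further 72 h, infected nuclei were stained with fluorescent anti-IE1 antibody and clusters imaged. IC50 came from dose-response curves, averaging at least duplicate experiments run in triplicate.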

[16] = tested on: Human betaherpesvirus 5; assay: Antiviral activity against HCMV TB40 assessed as inhibition of viral infection in human MRC5 cells by RT-qPCR method; format: functional, organism-based; conditions: Human betaherpesvirus 5, TB40, MRC5; method in brief: as §2
[17] = Half life of compound in rat; format: ADME, organism-based; conditions: in vivo
[18] = biological target: Cytochrome P450 2D6 (Homo sapiens, UniProt P10635); assay: Inhibition of CYP2D6 (unknown origin); format: ADME
Sequence of Cytochrome P450 2D6 (P10635 whole entry): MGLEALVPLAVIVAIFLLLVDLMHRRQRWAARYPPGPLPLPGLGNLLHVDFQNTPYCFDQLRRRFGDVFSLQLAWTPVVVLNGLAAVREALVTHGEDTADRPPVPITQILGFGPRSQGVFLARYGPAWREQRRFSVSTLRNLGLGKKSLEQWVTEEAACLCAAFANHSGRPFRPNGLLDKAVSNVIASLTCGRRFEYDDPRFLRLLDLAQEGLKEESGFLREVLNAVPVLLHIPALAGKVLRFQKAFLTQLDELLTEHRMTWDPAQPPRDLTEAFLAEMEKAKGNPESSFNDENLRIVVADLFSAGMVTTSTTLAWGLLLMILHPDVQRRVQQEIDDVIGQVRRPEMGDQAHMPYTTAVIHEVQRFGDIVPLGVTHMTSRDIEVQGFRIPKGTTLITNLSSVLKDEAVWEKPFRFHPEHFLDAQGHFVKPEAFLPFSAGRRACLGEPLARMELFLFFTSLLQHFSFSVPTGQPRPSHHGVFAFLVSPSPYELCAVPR

[19] = Volume of distribution at steady state in rat; format: ADME, organism-based; conditions: in vivo, read-out: Vdss
[20] = tested on: Human betaherpesvirus 5; assay: Antiviral activity against HCMV TR infected in human MRC5 cells by CPE assay; format: functional, organism-based; conditions: Human betaherpesvirus 5, TR; method in brief: as §1
[21] = Apparent permeability across apical to basolateral side in human Caco2 cells; format: ADME, cell-based; conditions: Caco-2

Compound	half-life [3]	IC50 [4]	solubility [5]	IC50 [7]	Stability [8]	EC50 [1]	CC50 [2]	EC50 [6]	Activity [9]	other results
CC(C)CC(O)(c1cccc(C(F)(F)F)c1)c1nc(-n2ccc(NC(=O)c3cscn3)cc2=O)c[nH]1 (stereo unspecified)	0.267 h	> 30000 nM	< 0.1 µg/mL	150 nM	–	–	–	28 nM	–	–
CC(O)(c1cccc(C(F)(F)F)c1)c1nc(-n2ccc(NC(=O)c3cscn3)cc2=O)c[nH]1 (stereo unspecified)	> 2 h	> 30000 nM	76 µg/mL (≈ 160 µM)	3000 nM	–	–	–	540 nM	–	EC50 [10]: 1700 nM; IC50 [11]: 4700 nM; bioavailability [12]: 72%; EC50 [13]: 470 nM; EC50 [14]: 910 nM; EC50 [15]: 800 nM; EC50 [16]: 250 nM; half-life [17]: 1.9 h; IC50 [18]: 17000 nM; Vd [19]: 2.5 L
CC(c1cccc(C(F)(F)F)c1)n1cnc(-n2ccc(NC(=O)c3cscn3)cc2=O)c1 (stereo unspecified)	–	–	< 0.1 µg/mL	2100 nM	–	–	–	2400 nM	–	IC50 [11]: 1700 nM
COc1cccc(C(=O)Nc2ccc(NC(=O)c3ccco3)cc2)c1	0.2 h	> 30000 nM	1.9 µg/mL (≈ 5.65 µM)	–	–	4000 nM	> 82000 nM	2500 nM	–	EC50 [20]: 8200 nM; IC50 [18]: > 30000 nM; Papp A→B [21]: 11 ×10⁻⁶ cm/s
O=C(Nc1ccc(NC(=O)c2ccco2)cc1)c1cccnc1	–	–	–	–	–	38000 nM	> 57000 nM	–	–	–
COc1cccc(C(=O)Nc2ccc(NC(=O)c3ccco3)cc2)c1F	–	–	–	–	–	8000 nM	> 57000 nM	–	–	–
COc1cccc(C(=O)Nc2ccc(NC(=O)c3cscn3)cc2)c1	0.367 h	–	–	–	–	640 nM	> 57000 nM	–	–	–
COc1cccc(C(=O)Nc2ccc(NC(=O)c3csnn3)cc2)c1	0.567 h	–	–	–	–	3000 nM	> 57000 nM	–	–	–
Cc1ccc(C(C)(O)c2nc(-n3ccc(NC(=O)c4cscn4)cc3=O)c[nH]2)cc1 (stereo unspecified)	1.2 h	> 30000 nM	16 µg/mL (≈ 38 µM)	14000 nM	–	–	–	1900 nM	–	IC50 [11]: 18000 nM
O=C(Nc1ccc(NC(=O)c2ccco2)cc1)c1cccc(Cl)c1	0.233 h	–	–	–	–	1100 nM	> 57000 nM	–	–	–
O=C(Nc1ccc(NC(=O)c2ccco2)cc1)c1ccc(Cl)c(C(F)(F)F)c1	0.233 h	–	–	–	–	340 nM	> 57000 nM	–	–	–
O=C(Nc1ccn(-c2c[nH]c(C(O)c3cccc(C(F)(F)F)c3)n2)c(=O)c1)c1cscn1 (stereo unspecified)	> 2 h	> 30000 nM	–	7300 nM	–	–	–	470 nM	–	IC50 [11]: 4300 nM
O=C(Nc1ccn(-c2cn(Cc3cccc(C(F)(F)F)c3)cn2)c(=O)c1)c1cscn1	> 2 h	1900 nM	< 0.16 µg/mL	2100 nM	–	–	–	> 5800 nM	–	–
CC(C)OC(c1cccc(C(F)(F)F)c1)c1nc(-n2ccc(NC(=O)c3cscn3)cc2=O)c[nH]1 (stereo unspecified)	> 2 h	> 30000 nM	< 0.1 µg/mL	1400 nM	–	–	–	110 nM	–	IC50 [11]: 180 nM
COc1cccc(C(=O)Nc2ccc(NC(=O)c3cncnc3)cc2)c1	–	–	–	–	–	> 57000 nM	> 57000 nM	–	–	–
CC(c1cccc(C(F)(F)F)c1)c1nc(-n2ccc(NC(=O)c3cscn3)cc2=O)c[nH]1 (stereo unspecified)	> 2 h	> 30000 nM	< 0.1 µg/mL	31 nM	–	–	–	150 nM	–	–
COc1cccc(C(=O)Nc2ccc(NC(=O)c3cocn3)cc2)c1	1.63 h	–	–	–	–	4400 nM	> 57000 nM	–	–	–
Cc1cccc(C(C)(O)c2nc(-n3ccc(NC(=O)c4cscn4)cc3=O)c[nH]2)c1 (stereo unspecified)	–	> 30000 nM	63 µg/mL (≈ 149 µM)	13000 nM	–	–	–	3600 nM	–	IC50 [11]: 21000 nM

The next lines start with results.

half-life [3]	IC50 [4]	solubility [5]	IC50 [7]	Stability [8]	Compound	EC50 [1]	CC50 [2]	EC50 [6]	Activity [9]	other results
1.83 h	–	–	–	–	O=C(Nc1ccc(/N=C(\S)Nc2cc(C(F)(F)F)cc(C(F)(F)F)c2)cc1)c1csnn1	250 nM	36000 nM	–	–	–
–	–	–	–	Unstable	O=C(Nc1ccc2nc(NCc3cc(C(F)(F)F)cc(C(F)(F)F)c3)sc2c1)c1cscn1	430 nM	> 57000 nM	–	Toxic	–
–	–	–	–	Stable	O=C(Nc1ccc2nc(Cc3cc(C(F)(F)F)cc(C(F)(F)F)c3)[nH]c2c1)c1cscn1	2300 nM	> 57000 nM	–	Toxic	–
–	–	–	–	Stable	O=C(Cc1ccc(NC(=O)c2cscn2)cn1)Nc1cc(C(F)(F)F)cc(C(F)(F)F)c1	540 nM	> 57000 nM	–	Toxic	–
–	–	–	–	Unstable	O=C(Nc1ccc(-c2c[nH]c(-c3cc(C(F)(F)F)cc(C(F)(F)F)c3)n2)cc1)c1cscn1	130 nM	7800 nM	–	Toxic	–
–	–	–	–	Unstable	O=C(Cc1ccc(NC(=O)c2cscn2)cc1)Nc1cc(C(F)(F)F)cc(C(F)(F)F)c1	130 nM	36000 nM	–	Toxic	–
–	–	–	–	Stable	O=C(Cc1ccc(NC(=O)c2cscn2)nc1)Nc1cc(C(F)(F)F)cc(C(F)(F)F)c1	440 nM	> 57000 nM	–	Toxic	–
1.57 h	–	–	–	Unstable	O=C(Cc1cc(C(F)(F)F)cc(C(F)(F)F)c1)Nc1ccc(NC(=O)c2cscn2)cc1	220 nM	> 57000 nM	–	Toxic	–
–	–	–	–	Stable	O=C(Cn1ccc(NC(=O)c2cscn2)cc1=O)Nc1cc(C(F)(F)F)cc(C(F)(F)F)c1	440 nM	28000 nM	–	Non-toxic	–
–	–	–	–	Stable	O=C(Cc1cc(C(F)(F)F)cc(C(F)(F)F)c1)Nc1ccc2nc(NC(=O)c3cscn3)sc2c1	250 nM	> 57000 nM	–	Toxic	–
